# Reference: ChEMBL document CHEMBL5696442, “Discovery of type II inhibitors of TGFβ-activated kinase 1 (TAK1) and mitogen-activated protein kinase kinase kinase kinase 2 (MAP4K2)” (J Med Chem, 2015)
# Active and inactive are the calls of the source. The rule behind the calls is not given here.
# How the values were obtained:
# [1] = molecular target: Atypical kinase COQ8A, mitochondrial (Homo sapiens) (UniProt Q8NI60); experiment: Inhibition of ADCK3 (unknown origin) at 10 uM by Ambit Kinomescan binding assay
# Ephrin type-A receptor 2 = Ephrin type-A receptor 2 (Homo sapiens, UniProt P29317); experiment: Inhibition of EphA2 ACT labeling site in human A-375 cells at 5 uM by KiNativ Profiling analysis relative to control; assay type: cell-based
# [2] = molecular target: Serine/threonine-protein kinase 17A (Homo sapiens) (UniProt Q9UEE5); experiment: Inhibition of DRAK1 (unknown origin) at 10 uM by Ambit Kinomescan binding assay
# [3] = molecular target: Serine/threonine-protein kinase 10 (Homo sapiens) (UniProt O94804); experiment: Inhibition of LOK Lys1 labeling site harbouring ETGALAAAKVIETK in human A-375 cells at 5 uM by KiNativ Profiling analysis relative to control; assay type: cell-based
# [4] = molecular target: Activated CDC42 kinase 1 (Homo sapiens) (UniProt Q07912); experiment: Inhibition of ACK Lys1 labeling site in human A-375 cells at 5 uM by KiNativ Profiling analysis relative to control; assay type: cell-based
# [5] = Inhibition of MARK2/3 K2 labeling site in human Huh-7 cells at 1 uM by KiNativ Profiling analysis relative to control; conditions: condition cancer
# [6] = molecular target: Protein kinase C delta type (Homo sapiens) (UniProt Q05655); experiment: Inhibition of PRKCD (unknown origin) at 10 uM by Ambit Kinomescan binding assay
# [7] = molecular target: Tyrosine-protein kinase CSK (Homo sapiens, UniProt P41240); experiment: Inhibition of CSK ACT labeling site harbouring VSDFGLTKEASSTQDTGK in human A-375 cells at 0.5 uM by KiNativ Profiling analysis relative to control; assay type: cell-based
# [8] = Inhibition of KHS1 Lys2 labeling site harbouring DIKGANILLTDHGDVK in human Huh-7 cells at 1 uM by KiNativ Profiling analysis relative to control; conditions: condition cancer
# [9] = molecular target: T1, Serine/threonine-protein kinase greatwall (Homo sapiens) (UniProt Q96GX5); experiment: Inhibition of MASTL Lys2 labeling site in human Huh-7 cells at 1 uM by KiNativ Profiling analysis relative to control; assay type: cell-based
# T1 sequence (whole entry): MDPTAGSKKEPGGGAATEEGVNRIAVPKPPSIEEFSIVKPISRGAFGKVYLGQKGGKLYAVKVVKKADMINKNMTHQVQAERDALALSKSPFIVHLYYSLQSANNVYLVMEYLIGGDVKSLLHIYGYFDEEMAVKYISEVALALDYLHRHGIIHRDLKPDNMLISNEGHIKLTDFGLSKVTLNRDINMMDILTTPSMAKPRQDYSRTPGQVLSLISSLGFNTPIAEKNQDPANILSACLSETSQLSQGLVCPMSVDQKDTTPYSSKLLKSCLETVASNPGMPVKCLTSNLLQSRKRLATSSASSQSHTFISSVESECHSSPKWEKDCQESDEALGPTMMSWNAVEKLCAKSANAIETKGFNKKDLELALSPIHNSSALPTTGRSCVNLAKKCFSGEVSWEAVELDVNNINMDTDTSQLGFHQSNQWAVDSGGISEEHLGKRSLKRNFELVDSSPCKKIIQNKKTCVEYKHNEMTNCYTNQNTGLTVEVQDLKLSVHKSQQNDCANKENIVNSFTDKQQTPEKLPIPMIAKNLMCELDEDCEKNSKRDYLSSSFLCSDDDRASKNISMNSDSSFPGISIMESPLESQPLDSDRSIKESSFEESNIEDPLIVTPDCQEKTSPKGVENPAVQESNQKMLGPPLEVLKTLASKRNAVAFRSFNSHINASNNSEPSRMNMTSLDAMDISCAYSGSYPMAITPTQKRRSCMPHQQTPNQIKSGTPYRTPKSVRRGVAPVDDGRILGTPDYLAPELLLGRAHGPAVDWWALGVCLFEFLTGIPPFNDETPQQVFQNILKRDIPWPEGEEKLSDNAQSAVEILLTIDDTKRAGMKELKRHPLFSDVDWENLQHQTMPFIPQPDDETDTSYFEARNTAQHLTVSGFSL
# [10] = molecular target: Ribosomal protein S6 kinase alpha-3 (Homo sapiens) (UniProt P51812); experiment: Inhibition of RSK2 domain2 Lys2 labeling site harbouring TVEYLHAQGVVHRDLKPSNILYVDESGNPESIR in human Huh-7 cells at 1 uM by KiNativ Profiling analysis relative to control; assay type: cell-based
# [11] = molecular target: DNA-PK/Ku70/Ku85 (Homo sapiens) (UniProt P78527+P12956+P13010); experiment: Inhibition of DNAPK ATP labeling site harbouring KGGSWIQEINVAEK in human Huh-7 cells at 1 uM by KiNativ Profiling analysis relative to control; assay type: cell-based
# [12] = molecular target: Myosin-IIIa (Homo sapiens) (UniProt Q8NEV4); experiment: Inhibition of MYO3A (unknown origin) at 1 uM by Ambit Kinomescan binding assay relative to control
# Method in brief: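 In vitro ATP-site competition binding assay against a panel of over 420 kinases (KinomeScan), with compound tested at 10 or 1 μM.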
# [13] = tested on: Proto-oncogene tyrosine-protein kinase receptor Ret (Homo sapiens), P07949 [M918T]; experiment: Inhibition of RET M918T mutant (unknown origin) at 1 uM by Ambit Kinomescan binding assay relative to control; values are per cent of control
# [14] = molecular target: Serine/threonine-protein kinase tousled-like 2 (Homo sapiens) (UniProt Q86UE8); experiment: Inhibition of TLK2 (unknown origin) at 1 uM by Ambit Kinomescan binding assay relative to control
# [15] = molecular target: Activin receptor type-2A (Homo sapiens) (UniProt P27037); experiment: Inhibition of ACVR2A (unknown origin) at 1 uM by Ambit Kinomescan binding assay relative to control
# [16] = molecular target: SRSF protein kinase 3 (Homo sapiens) (UniProt Q9UPE1); experiment: Inhibition of SRPK3 (unknown origin) at 1 uM by Ambit Kinomescan binding assay relative to control
# [17] = molecular target: Cyclin-dependent kinase 5 (Homo sapiens) (UniProt Q00535); experiment: Inhibition of CDK5 Lys1 labeling site in human A-375 cells at 0.5 uM by KiNativ Profiling analysis relative to control; assay type: cell-based
# Cyclin-dependent kinase 5 (Homo sapiens), sequence (Q00535 whole entry, looked up): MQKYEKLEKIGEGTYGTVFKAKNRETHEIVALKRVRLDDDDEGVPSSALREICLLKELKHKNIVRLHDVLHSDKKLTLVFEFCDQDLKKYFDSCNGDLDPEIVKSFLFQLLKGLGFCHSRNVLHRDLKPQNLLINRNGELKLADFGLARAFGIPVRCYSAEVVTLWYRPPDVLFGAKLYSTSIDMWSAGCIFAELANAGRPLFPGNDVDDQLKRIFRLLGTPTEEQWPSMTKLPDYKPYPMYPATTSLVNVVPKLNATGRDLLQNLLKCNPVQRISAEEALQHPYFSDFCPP
# Ephrin type-A receptor 2, sequence (P29317 whole entry): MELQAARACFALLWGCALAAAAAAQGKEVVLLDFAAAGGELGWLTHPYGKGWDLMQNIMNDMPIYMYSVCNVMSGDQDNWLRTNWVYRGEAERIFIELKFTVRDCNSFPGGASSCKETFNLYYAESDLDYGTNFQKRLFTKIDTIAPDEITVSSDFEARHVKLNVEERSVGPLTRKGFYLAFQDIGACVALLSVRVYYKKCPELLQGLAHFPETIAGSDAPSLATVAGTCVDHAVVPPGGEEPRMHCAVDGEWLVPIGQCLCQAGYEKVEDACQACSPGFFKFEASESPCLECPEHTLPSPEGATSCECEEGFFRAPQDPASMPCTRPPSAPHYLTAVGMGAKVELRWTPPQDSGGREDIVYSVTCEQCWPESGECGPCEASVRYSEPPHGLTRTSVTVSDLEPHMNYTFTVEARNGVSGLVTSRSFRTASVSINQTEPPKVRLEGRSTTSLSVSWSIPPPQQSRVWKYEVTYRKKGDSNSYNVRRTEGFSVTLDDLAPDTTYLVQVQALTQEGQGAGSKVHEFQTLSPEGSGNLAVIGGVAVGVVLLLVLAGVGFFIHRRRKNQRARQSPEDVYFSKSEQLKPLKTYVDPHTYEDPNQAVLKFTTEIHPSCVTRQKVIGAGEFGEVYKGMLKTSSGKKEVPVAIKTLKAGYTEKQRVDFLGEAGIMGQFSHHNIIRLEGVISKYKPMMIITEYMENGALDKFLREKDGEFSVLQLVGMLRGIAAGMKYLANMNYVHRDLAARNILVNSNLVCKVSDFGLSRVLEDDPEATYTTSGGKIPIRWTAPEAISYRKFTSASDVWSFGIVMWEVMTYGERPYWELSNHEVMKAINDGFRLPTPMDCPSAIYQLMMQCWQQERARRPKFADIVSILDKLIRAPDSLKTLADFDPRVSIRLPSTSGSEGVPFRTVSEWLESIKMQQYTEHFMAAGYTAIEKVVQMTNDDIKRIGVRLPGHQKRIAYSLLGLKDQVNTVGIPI
# Serine/threonine-protein kinase 17A (Homo sapiens), sequence (Q9UEE5 whole entry): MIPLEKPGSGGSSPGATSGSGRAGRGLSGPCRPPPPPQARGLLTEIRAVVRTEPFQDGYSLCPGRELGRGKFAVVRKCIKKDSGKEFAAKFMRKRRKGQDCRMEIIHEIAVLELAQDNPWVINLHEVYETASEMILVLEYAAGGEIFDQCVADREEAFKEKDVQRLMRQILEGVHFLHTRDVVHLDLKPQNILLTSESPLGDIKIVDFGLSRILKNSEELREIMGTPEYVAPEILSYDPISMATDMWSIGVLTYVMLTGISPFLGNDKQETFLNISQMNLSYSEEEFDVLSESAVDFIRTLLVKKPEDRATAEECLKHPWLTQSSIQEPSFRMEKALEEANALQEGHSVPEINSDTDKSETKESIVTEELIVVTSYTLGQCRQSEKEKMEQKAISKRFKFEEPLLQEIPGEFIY
# Serine/threonine-protein kinase tousled-like 2 (Homo sapiens), sequence (Q86UE8 whole entry, looked up): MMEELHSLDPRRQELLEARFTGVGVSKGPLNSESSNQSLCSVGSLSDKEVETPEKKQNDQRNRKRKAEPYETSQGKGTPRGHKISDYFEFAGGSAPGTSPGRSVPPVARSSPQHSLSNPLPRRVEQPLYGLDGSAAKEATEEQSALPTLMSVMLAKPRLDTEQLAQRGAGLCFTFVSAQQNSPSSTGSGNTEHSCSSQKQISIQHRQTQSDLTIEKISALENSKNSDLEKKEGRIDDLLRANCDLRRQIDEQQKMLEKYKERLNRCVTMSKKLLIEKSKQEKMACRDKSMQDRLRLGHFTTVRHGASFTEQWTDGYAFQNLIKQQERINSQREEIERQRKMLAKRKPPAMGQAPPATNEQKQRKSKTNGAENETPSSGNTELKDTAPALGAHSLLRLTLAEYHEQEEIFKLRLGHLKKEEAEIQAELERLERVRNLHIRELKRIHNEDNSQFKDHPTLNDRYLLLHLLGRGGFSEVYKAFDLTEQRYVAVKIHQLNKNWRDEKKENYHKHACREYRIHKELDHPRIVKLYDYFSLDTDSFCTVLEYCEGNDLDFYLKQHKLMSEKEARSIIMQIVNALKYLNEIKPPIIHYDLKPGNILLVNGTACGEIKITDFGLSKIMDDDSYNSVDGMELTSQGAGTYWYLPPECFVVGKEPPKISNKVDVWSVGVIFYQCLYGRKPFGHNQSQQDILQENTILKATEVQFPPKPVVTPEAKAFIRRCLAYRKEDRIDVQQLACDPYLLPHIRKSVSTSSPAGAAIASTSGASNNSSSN
# Protein kinase C delta type (Homo sapiens), sequence (Q05655 whole entry, looked up): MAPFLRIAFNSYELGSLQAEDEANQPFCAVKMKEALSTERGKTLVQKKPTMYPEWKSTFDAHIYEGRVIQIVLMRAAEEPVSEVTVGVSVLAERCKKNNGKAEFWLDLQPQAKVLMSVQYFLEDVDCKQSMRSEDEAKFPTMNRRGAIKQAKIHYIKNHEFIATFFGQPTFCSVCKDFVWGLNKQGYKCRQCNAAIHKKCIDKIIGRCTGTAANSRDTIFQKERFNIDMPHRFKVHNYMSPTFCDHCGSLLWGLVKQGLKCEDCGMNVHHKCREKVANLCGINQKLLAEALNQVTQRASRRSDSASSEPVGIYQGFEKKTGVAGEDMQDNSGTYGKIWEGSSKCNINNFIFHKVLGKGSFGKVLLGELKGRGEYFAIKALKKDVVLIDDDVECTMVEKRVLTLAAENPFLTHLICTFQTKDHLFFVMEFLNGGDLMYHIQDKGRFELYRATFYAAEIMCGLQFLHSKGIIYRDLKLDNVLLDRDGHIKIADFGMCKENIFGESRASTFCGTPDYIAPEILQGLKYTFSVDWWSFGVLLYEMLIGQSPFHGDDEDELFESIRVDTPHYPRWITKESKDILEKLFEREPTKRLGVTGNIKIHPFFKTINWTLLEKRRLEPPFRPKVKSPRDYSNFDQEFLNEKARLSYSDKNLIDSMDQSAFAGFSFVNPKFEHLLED
# Ribosomal protein S6 kinase alpha-3 (Homo sapiens), sequence (P51812 whole entry, the tested form may be a part): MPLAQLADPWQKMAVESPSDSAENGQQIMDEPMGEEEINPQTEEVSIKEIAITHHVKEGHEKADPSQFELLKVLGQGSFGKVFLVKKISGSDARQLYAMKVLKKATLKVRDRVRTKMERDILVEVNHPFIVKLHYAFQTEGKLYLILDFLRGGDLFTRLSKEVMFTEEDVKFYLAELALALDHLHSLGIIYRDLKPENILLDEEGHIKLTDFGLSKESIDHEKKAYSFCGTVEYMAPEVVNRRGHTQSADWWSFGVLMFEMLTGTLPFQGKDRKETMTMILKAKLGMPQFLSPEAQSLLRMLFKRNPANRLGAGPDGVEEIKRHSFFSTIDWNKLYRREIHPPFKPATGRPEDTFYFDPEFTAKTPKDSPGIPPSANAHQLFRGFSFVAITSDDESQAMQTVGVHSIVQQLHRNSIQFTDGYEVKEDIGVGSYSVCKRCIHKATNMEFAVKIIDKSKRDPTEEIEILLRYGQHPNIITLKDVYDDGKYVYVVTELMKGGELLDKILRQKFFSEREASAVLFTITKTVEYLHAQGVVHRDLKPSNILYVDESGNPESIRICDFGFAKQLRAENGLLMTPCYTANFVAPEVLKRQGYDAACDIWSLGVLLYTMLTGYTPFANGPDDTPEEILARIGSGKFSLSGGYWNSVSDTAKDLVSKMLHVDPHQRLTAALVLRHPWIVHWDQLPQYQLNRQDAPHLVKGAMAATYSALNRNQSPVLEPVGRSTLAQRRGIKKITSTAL
# Activated CDC42 kinase 1 (Homo sapiens), sequence (Q07912 whole entry, looked up): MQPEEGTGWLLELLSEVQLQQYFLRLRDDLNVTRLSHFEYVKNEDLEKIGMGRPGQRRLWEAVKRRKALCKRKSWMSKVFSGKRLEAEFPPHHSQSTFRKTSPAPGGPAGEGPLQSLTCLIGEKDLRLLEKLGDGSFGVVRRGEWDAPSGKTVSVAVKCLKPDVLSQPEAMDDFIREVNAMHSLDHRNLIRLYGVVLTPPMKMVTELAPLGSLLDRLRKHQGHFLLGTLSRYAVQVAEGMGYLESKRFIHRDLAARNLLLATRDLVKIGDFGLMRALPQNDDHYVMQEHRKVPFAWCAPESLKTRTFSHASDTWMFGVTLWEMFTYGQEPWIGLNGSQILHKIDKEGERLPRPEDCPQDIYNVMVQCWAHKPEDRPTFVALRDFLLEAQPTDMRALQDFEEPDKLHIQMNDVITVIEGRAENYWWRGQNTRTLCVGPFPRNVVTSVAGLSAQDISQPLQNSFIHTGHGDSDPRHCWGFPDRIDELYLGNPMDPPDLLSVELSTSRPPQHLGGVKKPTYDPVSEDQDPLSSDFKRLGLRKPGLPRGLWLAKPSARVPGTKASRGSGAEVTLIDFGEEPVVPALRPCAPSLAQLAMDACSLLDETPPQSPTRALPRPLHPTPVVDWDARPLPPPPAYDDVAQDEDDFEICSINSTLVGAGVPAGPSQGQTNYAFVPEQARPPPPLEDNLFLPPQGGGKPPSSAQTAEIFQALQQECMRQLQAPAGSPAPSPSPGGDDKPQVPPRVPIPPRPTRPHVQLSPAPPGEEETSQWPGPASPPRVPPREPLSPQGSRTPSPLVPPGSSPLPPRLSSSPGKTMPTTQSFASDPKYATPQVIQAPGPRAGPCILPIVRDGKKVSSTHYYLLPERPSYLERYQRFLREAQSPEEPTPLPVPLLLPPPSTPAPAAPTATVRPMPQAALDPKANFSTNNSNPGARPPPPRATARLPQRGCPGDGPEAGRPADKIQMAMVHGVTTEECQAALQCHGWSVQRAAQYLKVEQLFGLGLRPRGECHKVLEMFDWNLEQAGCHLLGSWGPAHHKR
smiles,measurement,setting,value
CCN1CCN(Cc2ccc(NC(=O)c3ccc(C)c(Oc4ccnc5[nH]ccc45)c3)cc2C(F)(F)F)CC1,inhibition,[1],inactive
same,inhibition,Ephrin type-A receptor 2,57.7%
same,inhibition,[2],inactive
same,inhibition,[3],82.3%
same,inhibition,[4],6.1%
same,inhibition at 1 µM,[5],-5.3%
same,inhibition,[6],inactive
same,inhibition,[7],49.8%
CNc1cc(Oc2cc(C(=O)Nc3cc(N4CCN(C)CC4)cc(C(F)(F)F)c3)ccc2C)ncn1,inhibition at 1 µM,[8],-57.8%
same,inhibition,[9],-7.3%
same,inhibition,[10],11.5%
same,inhibition,[11],71.1%
CCN1CCN(Cc2ccc(NC(=O)c3ccc(C)c(/C=C/c4cnc5[nH]ccc5c4OC)c3)cc2C(F)(F)F)CC1,inhibition,[12],84%
same,% of control,[13],0.05%
same,inhibition,[14],100%
same,inhibition,[15],100%
same,inhibition,[16],37%
same,inhibition,[17],-4.1%
